# Data: ChEMBL document CHEMBL4651341, “The discovery of a novel series of compounds with single-dose efficacy against juvenile and adult Schistosoma species” (PLoS Negl Trop Dis, 2021)
# Columns and labels:
# [1] = Percentage of parent compound remaining after incubation for 90 minutes with cyropreserved human hepatocytes at a concentration of 1uM compound and 1 million cells/uL, determined by LCMS/MS; assay type: ADME, tissue-based, Hepatocyte; conditions: cryopreserved human hepatocytes, read-out: Stability
# Outline: (§1)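 Compound was incubated at 1 µM final (2 µM working solution mixed 1:1 with hepatocyte suspension) in supplemented KHB pH 7.4. Conditions: 37 °C, 5% CO2, gentle mixing, duplicates. Reaction quenched with ice-cold acetonitrile containing standard; analysed by LC-MS/MS. % remaining = AUC at t / AUC at T0.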
# [2] = Percentage of parent compound remaining after incubation for 90 minutes with cyropreserved mouse hepatocytes at a concentration of 1uM compound and […], determined by LCMS; assay type: ADME, tissue-based, Hepatocyte; conditions: cryopreserved mouse hepatocytes, read-out: Stability; outline: as §1
# Schistosoma mansoni [3] = test: Concentration required to kill 50% of 42 day old worms 5 days after drug treatment.; assay type: functional, organism-based; conditions: Puerto Rican, 120 h
# Outline: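 Adult S. mansoni were perfused from CD1 mice 6 weeks post-infection and washed. They were cultured 3 pairs per well in 1 mL DMEM with 2 mM glutamine, penicillin/streptomycin and 10% FCS […] at 37 °C, 5% CO2. Viability of individual worms was scored on day 5 (120 h).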
# Schistosoma mansoni [4] = test: Concentration required to kill 50% of 21 day old worms 5 days after drug treatment.; assay type: functional, organism-based; conditions: Puerto Rican, 120 h
# Outline: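 Juvenile S. mansoni (Puerto Rican strain) were perfused from CD1 mice 3 weeks post-infection and washed. They were cultured 6–8 per well in 200 µL DMEM with 2 mM glutamine, penicillin/streptomycin and 10% FCS at 37 °C, 5% CO2. Viability of individual worms was scored on day 5 after dosing (120 h).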
# [5] = Concentration required to kill 50% HepG2 cells as detected by MTT staining; assay type: toxicity, cell-based; conditions: homo sapiens, read-out: TC50 (the source's name)
# [6] = Solubility at 25 degC of compound (diluted from DMSO) in PBS at pH 7.4 determined after 24h (1h sonication, 22h shaking, 1h sonication) by LCMS/MS; assay type: physicochemical
# [7] = Mean plasma concentration at 4h in Swiss albino male mice at […] per compound (administered orally in a mixture of 5 compounds to 3 mice) assessed by LCMS/MS.; assay type: ADME, organism-based; conditions: mouse, po
# [8] = Partition coefficient of compound between n-octanol and PBS (pH7.4); assay type: physicochemical; conditions: octanol/water, pH 7.4
# Outline: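 Shake-flask method using octanol and PBS pH 7.4, each pre-saturated with the other. Compound was shaken 2 h at 850 rpm, 25 °C, then the phases were separated by centrifugation and both layers diluted and analysed by LC-MS/MS. LogD = log(octanol AUC × relative dilution / buffer AUC).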
# [9] = Concentration of drug in plasma at 4h following oral drug adminstration at given dose. Determined by LCMS/MS; assay type: ADME, organism-based; conditions: CD1, mouse
# Outline: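 Plasma sampled from the mice of the efficacy experiments, each animal sampled once: one animal per group at 1, 4 and 8 h, two per group at 24 h. Plasma prepared by acetonitrile protein precipitation and analysed by LC-MS against a 10-point calibration line spiked in blank matrix, with QCs at three or more levels.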
# Schistosoma mansoni [10] = test: Percentage of worms remaining following treatment of female CD1 mice infected with S. mansoni worms (21 day old - juvenile or 42 day old - adult) with compound by oral gavage. Worms were recovered by portal perfusion with citrate saline 8-14 days post treatment and counted. Percentages are from a mean of 5 or 6 animals.; assay type: functional, Mus musculus; set-up: concentration or dose not given beside the values
# Outline: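 Female CD1 mice were infected subcutaneously with 150 cercariae and treated at day 21 (juvenile) or day 42 (adult). Single oral gavage, or two doses 12 h apart, given in 7% Tween-80/3% ethanol/water (sonicated) or in 1:19 DMSO:corn oil. Controls received vehicle only. Worm recoveries are group means, n = 5–6.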
# [11] = Mean oral bioavailability in Swiss albino male mice at […] per compound (administered in a mixture of 5 compounds to 3 mice) assessed by LCMS/MS.; also: dose 2.5 mg/kg; assay type: ADME, organism-based; conditions: mouse, in vivo
# [12] = Mean time to peak plasma concentration in Swiss albino male mice at […] per compound (administered orally in a mixture of 5 compounds to 3 mice) assessed by LCMS/MS.; assay type: ADME, organism-based; conditions: mouse, po
# [13] = Plasma protein binding determined at 10uM by LC-MS/MS.; assay type: ADME, cell-free
# Outline: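 Equilibrium dialysis of plasma spiked at 10 µM (0.1% DMSO) against PBS pH 7.4, 6 h at 37 °C, duplicates. Both chambers analysed by LC-MS/MS after acetonitrile precipitation. % free = buffer/plasma area ratio; recovery also calculated.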
# [14] = Mean AUC inf in Swiss albino male mice at 1 mg/kg per compound (administered iv in a mixture of 5 compounds to 3 mice) assessed by LCMS/MS.; assay type: ADME, organism-based; conditions: male, Swiss albino, mouse, in vivo
# Outline: (§2)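 Male Swiss albino mice (~30 g), 3 per experiment, mostly dosed as mixtures of 5 compounds iv via the lateral tail vein. Vehicle: 10% DMSO/90% 50 mM Na2HPO4 with 0.5% Tween-80. Blood sampled at 5, 15, 30 min and 1, 2, 4, 8, 24 h. Plasma stored at −20 °C and quantified by LC-MS after acetonitrile precipitation.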
# [15] = Mean observed clearance in Swiss albino male mice at 1 mg/kg per compound (administered iv in a mixture of 5 compounds to 3 mice) assessed by LCMS/MS.; assay type: ADME, organism-based; conditions: male, Swiss albino, mouse, in vivo, read-out: Clearance (converted); outline: as §2
# [16] = Mean volume of distribution at steady state in Swiss albino male mice at 1 mg/kg per compound (administered iv in a mixture of 5 compounds to 3 mice) assessed by LCMS/MS.; assay type: ADME, organism-based; conditions: mouse, in vivo, read-out: Volume
# Outline: (§3)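 Male Swiss albino mice (~30 g), 3 per experiment, mostly dosed as mixtures of 5 compounds iv via the lateral tail vein. Vehicle: 10% DMSO/90% 50 mM Na2HPO4 with 0.5% Tween-80. Plasma stored at −20 °C and quantified by LC-MS after acetonitrile precipitation.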
# [17] = Mean half-life in Swiss albino male mice at 1 mg/kg per compound (administered iv in a mixture of 5 compounds to 3 mice) assessed by LCMS/MS.; assay type: ADME, organism-based; conditions: mouse, in vivo; outline: as §3
# [18] = Mean plasma concentration at 24h in Swiss albino male mice at […] per compound (administered orally in a mixture of 5 compounds to 3 mice) assessed by LCMS/MS.; assay type: ADME, organism-based; conditions: mouse, po
# [19] = Percentage of parent compound remaining after incubation for 30 minutes with cyropreserved human hepatocytes at a concentration of 1uM compound and 1 million cells/uL, determined by LCMS/MS; assay type: ADME, tissue-based, Hepatocyte; conditions: cryopreserved human hepatocytes, read-out: Stability; outline: as §1
# [20] = Percentage of parent compound remaining after incubation for 30 minutes with cyropreserved mouse hepatocytes at a concentration of 1uM compound and […], determined by LCMS; assay type: ADME, tissue-based, Hepatocyte; conditions: cryopreserved mouse hepatocytes, read-out: Stability; outline: as §1
# [21] = Concentration required to kill 50% MRC-5 cells as detected by Alamar blue staining; assay type: toxicity, cell-based, MRC5; conditions: homo sapiens, read-out: TC50 (the source's name)
# [22] = Plasma protein binding determined at 1uM by LC-MS/MS.; assay type: ADME, cell-free; conditions: mouse
# [23] = male, Swiss albino, read-out: Bioavailability
SMILES,"remaining at 1.5 h, 1 µM [1] [%]","remaining at 1.5 h, 1 µM [2] [%]",EC50 (Schistosoma mansoni [3]) [nM],EC50 (Schistosoma mansoni [4]) [nM],CC50 [5] [nM],solubility kinetic at 24 h [6] [µM],concentration at 4 h [7] [ng/mL],Lipophilicity [8],Tmax [12] [h],Binding ([13]; mouse) [%],"bioavailability [11, 23] [%]",AUC(0-inf) [14] [ng·h/mL],clearance [15] [mL/min/kg],Vd [16] [L/kg],half-life [17] [h],concentration at 24 h [18] [ng/mL],"remaining at 0.5 h, 1 µM [20] [%]",also measured
CCc1nc2cnc(-c3ccc(F)c(C(C)C)c3)cn2c1-c1ccc2[nH]ncc2c1F,37.8,59.3,3.9,5.4,11300,,,,,,,,,,,,,
CC(C)c1cc(-c2cn3c(-c4ccc5[nH]ncc5c4F)c(C4CCC4)nc3cn2)ccc1F,25.3,52.1,7.3,4.3,10900,1.35,,,,,,,,,,,,
Fc1ccc(-c2cn3c(-c4ccc5[nH]ncc5c4F)c(C(F)(F)F)nc3cn2)cc1C(F)(F)F,,,,,16600,,298,5.29 =,,,,,,,,,,concentration at 4 h [9]: 1500 ng/mL; Efficacy (Schistosoma mansoni [10]): 1.84%
Fc1ccc(-c2cn3c(-c4ccc5[nH]ncc5c4F)c(C(F)(F)F)nc3cn2)cc1C(F)(F)C(F)(F)F,,,,,11700,,359,5.6 =,2,100,,,,,,,,bioavailability [11]: 170%; concentration at 4 h [9]: 556 ng/mL; Efficacy (Schistosoma mansoni [10]): 1.84%
Fc1ccc(-c2cn3c(-c4ccc5[nH]ncc5c4F)c(C4CCC4)nc3cn2)cc1C(F)(F)F,73.6,73.4,36.8,36,,,,,,,,,,,,,,
CC(C)c1nc2cnc(-c3cccc(C(F)(F)F)c3)cn2c1-c1ccc2[nH]ncc2c1F,,,30.7,51.7,15100,1.52,194,4.56 =,0.5,99.975,63.2,929,9.15,3.44,6.03,18,93.9,"remaining at 0.5 h, 1 µM [19]: 83.1%; Binding ([13]; human): 99.997%"
Cc1nc2cnc(-c3ccc(F)c(C(F)(F)F)c3)cn2c1-c1ccc(O)cc1F,,,< 780,< 641,> 11100,1.54,7.79,3.39 =,0.25,99.805,13.5,172,48.5,2.98,2.28,0.1,64.1,CC50 [21]: 15800 nM
CC(C)c1cc(-c2cn3c(-c4ccc5[nH]ncc5c4F)c(C(C)C)nc3cn2)ccc1F,37.7,46.2,3.98,4.96,11000,0.784,119,,0.5,,64,558,15,4.48,5.69,4.17,,
Oc1ccc(-c2c(C(F)(F)F)nc3cnc(-c4cccc(C(F)(F)F)c4)cn23)c(F)c1,,,< 48.8,< 443,,17.1,43.9,4.84 =,0.25,99.965,58.4,203,41.2,9.55,4.46,1.9,58.7,Binding [22]: 100%
